In ChEMBL document CHEMBL5696442, “Discovery of type II inhibitors of TGFβ-activated kinase 1 (TAK1) and mitogen-activated protein kinase kinase kinase kinase 2 (MAP4K2)” (J Med Chem, 2015):
The source made the active and inactive calls. The calls are words filed in the database; no cut-off is given here.

Tests used:
[1] = target: Serine/threonine-protein kinase Nek7 (Homo sapiens) (UniProt Q8TDX7); assay: Inhibition of NEK7 Lys1 labeling site in human A-375 cells at 5 uM by KiNativ Profiling analysis relative to control; type: cell-based
[2] = target: T1, Inhibitor of nuclear factor kappa-B kinase subunit epsilon (Homo sapiens) (UniProt Q14164); assay: Inhibition of IKKe Lys2 labeling site in human A-375 cells at 0.5 uM by KiNativ Profiling analysis relative to control; type: cell-based
T1 sequence (whole entry): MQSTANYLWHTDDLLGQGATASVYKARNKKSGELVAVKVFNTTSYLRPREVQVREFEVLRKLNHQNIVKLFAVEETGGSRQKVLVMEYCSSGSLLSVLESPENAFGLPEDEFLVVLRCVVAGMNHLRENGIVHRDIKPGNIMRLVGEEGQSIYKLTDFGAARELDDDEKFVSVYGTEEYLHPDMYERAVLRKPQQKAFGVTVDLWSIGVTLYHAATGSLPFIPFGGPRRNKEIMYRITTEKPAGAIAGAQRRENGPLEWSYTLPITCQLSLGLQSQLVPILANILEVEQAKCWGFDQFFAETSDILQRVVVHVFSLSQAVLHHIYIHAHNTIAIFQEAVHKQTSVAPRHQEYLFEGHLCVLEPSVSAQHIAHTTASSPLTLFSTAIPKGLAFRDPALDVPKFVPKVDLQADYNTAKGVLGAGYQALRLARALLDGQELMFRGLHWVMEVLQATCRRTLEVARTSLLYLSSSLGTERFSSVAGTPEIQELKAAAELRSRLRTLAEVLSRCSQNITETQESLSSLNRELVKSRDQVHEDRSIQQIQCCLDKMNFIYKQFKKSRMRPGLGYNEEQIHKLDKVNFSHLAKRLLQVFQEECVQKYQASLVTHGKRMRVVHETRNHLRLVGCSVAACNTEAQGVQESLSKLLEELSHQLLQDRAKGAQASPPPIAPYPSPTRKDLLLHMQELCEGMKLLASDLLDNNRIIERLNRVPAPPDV

[3] = target: Cyclin-dependent kinase 18 (Homo sapiens) (UniProt Q07002); assay: Inhibition of PCTAIRE3 Lys1 labeling site harbouring SKLTENLVALKEIRLEHEEGAPCTAIR in human A-375 cells at 0.5 uM by KiNativ Profiling analysis relative to control; type: cell-based
How it was run: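 Live A375 melanoma cells were treated with compound at 5 or 0.5 μM, then lysed. Lysates were labeled with a lysine-reactive ATP or ADP-biotin probe. Read-out was the compound's protection of kinase labeling sites from probe labeling (KiNativ).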

[4] = target: T1, Inhibitor of nuclear factor kappa-B kinase subunit epsilon (Homo sapiens); assay: Inhibition of IKKe Lys2 labeling site in human A-375 cells at 0.05 uM by KiNativ Profiling analysis relative to control; type: cell-based
[5] = target: Epidermal growth factor receptor (Homo sapiens) (UniProt P00533); assay: Inhibition of EGFR Lys1 labeling site in human A-375 cells at 0.5 uM by KiNativ Profiling analysis relative to control; type: cell-based
How it was run: (§1)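 Live A375 melanoma cells were treated with compound at 0.5 or 5 μM, then lysed. Lysates were labeled with a lysine-reactive ATP or ADP-biotin probe. The read-out was protection of each kinase probe-labeling site from labeling, relative to control.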

[6] = target: Serine/threonine-protein kinase WNK3 (Homo sapiens) (UniProt Q9BYP7); assay: Inhibition of Wnk3 Lys2 labeling site in human A-375 cells at 5 uM by KiNativ Profiling analysis relative to control; type: cell-based
[7] = target: Serine/threonine-protein kinase 25 (Homo sapiens) (UniProt O00506); assay: Inhibition of YSK1 Lys2 labeling site in human A-375 cells at 5 uM by KiNativ Profiling analysis relative to control; type: cell-based
[8] = target: Serine/threonine-protein kinase WNK2 (Homo sapiens) (UniProt Q9Y3S1); assay: Inhibition of Wnk2 Lys2 labeling site in human A-375 cells at 0.05 uM by KiNativ Profiling analysis relative to control; type: cell-based
[9] = target: Casein kinase II subunit alpha (Homo sapiens) (UniProt P68400); assay: Inhibition of CK2a1 Protein Kinase Domain in human A-375 cells at 0.05 uM by KiNativ Profiling analysis relative to control; type: cell-based
[10] = target: Diacylglycerol kinase alpha (Homo sapiens) (UniProt P23743); assay: Inhibition of DGKA ATP labeling site harbouring in human A-375 cells at 0.5 uM by KiNativ Profiling analysis relative to control; type: cell-based; how it was run: as §1
[11] = system: GEN2.2; assay: Inhibition of CL097 induced p-105 phosphorylation level in human GEN2.2 cells at 1 uM preincubated with compound for 1 hr followed by CL097 stimulation and measured after 30 mins by Western blot analysis; type: functional, cell-based
How it was run: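 Gen2.2 cells were pretreated with compound at 1 μM for 1 h, then stimulated with CL097 for 30 min. Lysates were analysed by Western blot for phosphorylation of p105, p38 and JNK1/2.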

Chain of Serine/threonine-protein kinase WNK3 (Homo sapiens) (Q9BYP7 whole entry): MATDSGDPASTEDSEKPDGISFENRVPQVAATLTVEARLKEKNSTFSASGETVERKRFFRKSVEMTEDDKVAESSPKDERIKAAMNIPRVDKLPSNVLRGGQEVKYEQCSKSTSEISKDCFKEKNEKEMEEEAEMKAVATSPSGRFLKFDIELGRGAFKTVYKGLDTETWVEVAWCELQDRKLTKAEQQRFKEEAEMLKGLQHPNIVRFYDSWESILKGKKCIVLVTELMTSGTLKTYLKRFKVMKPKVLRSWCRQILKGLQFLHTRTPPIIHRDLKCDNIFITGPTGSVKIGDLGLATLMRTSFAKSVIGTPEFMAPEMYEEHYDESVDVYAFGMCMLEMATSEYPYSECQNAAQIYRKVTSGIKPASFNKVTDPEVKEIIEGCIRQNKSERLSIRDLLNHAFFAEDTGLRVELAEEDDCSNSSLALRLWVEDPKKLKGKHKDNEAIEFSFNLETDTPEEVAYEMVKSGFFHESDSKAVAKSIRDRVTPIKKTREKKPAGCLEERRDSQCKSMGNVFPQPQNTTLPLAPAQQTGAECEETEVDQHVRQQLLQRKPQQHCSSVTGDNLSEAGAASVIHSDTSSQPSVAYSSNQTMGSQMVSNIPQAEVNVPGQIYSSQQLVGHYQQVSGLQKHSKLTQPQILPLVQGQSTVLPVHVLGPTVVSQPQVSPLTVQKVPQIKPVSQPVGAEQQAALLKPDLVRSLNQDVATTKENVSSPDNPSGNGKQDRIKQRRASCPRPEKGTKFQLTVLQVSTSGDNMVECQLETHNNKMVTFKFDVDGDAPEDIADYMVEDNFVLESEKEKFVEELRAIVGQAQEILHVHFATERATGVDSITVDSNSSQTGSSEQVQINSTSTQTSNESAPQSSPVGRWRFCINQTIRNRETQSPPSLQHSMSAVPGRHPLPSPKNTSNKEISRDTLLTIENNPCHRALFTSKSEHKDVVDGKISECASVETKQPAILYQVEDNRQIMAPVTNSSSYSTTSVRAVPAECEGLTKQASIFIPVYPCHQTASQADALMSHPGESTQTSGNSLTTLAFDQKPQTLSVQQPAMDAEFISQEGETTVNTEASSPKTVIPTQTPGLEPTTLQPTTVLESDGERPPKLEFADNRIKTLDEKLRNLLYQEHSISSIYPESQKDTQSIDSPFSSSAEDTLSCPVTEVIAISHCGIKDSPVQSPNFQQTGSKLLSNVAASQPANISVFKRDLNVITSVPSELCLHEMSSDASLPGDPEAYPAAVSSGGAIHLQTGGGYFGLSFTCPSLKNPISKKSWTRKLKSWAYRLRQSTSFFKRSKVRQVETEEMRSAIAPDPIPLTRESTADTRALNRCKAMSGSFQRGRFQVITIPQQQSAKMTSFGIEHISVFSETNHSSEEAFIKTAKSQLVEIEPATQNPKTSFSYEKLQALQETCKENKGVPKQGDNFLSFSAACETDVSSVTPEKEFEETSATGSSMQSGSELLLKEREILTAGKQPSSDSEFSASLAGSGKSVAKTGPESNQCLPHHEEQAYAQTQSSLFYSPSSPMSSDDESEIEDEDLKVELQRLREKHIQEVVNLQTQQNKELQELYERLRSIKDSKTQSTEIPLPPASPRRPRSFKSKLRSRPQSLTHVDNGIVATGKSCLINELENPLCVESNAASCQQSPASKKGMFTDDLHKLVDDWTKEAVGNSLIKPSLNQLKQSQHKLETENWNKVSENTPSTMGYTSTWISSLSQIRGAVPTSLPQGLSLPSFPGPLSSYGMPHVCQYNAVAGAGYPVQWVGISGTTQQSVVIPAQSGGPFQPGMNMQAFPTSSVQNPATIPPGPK
Chain of Serine/threonine-protein kinase 25 (Homo sapiens) (O00506 whole entry, looked up): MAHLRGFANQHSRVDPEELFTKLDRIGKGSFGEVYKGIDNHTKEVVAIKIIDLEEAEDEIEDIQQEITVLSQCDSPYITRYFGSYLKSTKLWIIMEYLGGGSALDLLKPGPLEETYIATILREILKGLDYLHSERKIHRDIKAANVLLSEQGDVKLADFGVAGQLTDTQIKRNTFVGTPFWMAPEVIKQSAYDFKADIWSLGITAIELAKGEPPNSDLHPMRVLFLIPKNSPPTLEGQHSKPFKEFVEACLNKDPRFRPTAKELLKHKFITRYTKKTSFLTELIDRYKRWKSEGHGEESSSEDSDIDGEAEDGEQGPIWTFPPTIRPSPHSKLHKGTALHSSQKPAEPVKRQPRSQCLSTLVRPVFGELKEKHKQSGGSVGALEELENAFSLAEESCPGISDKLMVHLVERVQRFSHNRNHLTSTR
Chain of Epidermal growth factor receptor (Homo sapiens) (P00533 whole entry): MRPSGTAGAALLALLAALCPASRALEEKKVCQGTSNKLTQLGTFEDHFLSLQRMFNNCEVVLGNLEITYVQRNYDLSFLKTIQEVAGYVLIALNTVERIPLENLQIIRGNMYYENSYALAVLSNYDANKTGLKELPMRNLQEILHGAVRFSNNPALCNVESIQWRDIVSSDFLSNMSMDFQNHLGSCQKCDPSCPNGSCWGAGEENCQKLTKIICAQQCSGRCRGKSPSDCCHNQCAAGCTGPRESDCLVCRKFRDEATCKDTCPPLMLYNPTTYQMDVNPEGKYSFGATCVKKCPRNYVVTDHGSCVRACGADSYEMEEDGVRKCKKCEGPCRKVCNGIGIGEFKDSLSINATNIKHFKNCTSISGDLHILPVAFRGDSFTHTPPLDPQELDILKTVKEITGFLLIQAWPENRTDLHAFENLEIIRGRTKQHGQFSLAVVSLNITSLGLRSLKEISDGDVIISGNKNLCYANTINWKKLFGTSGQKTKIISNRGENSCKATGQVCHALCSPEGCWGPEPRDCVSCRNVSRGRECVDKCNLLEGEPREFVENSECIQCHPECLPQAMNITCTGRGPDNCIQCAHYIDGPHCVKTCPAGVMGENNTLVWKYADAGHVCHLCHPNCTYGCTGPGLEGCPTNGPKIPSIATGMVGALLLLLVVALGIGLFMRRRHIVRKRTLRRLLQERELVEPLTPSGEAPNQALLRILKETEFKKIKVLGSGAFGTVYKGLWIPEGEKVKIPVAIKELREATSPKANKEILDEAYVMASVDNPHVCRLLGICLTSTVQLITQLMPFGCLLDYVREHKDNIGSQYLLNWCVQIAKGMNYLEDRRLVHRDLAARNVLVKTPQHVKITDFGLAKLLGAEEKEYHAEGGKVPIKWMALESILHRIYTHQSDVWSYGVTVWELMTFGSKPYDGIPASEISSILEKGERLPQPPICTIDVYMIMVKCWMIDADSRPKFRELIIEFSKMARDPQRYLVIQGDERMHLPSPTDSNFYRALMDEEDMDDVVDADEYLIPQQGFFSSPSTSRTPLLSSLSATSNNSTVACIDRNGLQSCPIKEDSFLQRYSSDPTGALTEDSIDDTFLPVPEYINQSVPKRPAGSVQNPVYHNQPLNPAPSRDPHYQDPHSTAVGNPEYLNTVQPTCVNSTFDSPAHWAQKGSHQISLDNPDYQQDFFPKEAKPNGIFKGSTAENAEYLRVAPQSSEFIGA
Chain of Casein kinase II subunit alpha (Homo sapiens) (P68400 whole entry, looked up, the tested form may be a part): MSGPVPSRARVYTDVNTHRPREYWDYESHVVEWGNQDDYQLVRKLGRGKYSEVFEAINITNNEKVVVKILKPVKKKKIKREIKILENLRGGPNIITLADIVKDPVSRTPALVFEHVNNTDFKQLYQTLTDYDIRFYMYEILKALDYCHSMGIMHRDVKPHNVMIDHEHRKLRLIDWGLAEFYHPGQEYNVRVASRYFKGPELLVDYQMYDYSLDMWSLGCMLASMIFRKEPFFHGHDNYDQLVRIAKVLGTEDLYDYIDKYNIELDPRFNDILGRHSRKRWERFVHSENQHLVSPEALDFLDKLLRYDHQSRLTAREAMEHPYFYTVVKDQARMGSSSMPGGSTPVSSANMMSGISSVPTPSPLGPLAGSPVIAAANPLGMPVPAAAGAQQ
Chain of Cyclin-dependent kinase 18 (Homo sapiens) (Q07002 whole entry): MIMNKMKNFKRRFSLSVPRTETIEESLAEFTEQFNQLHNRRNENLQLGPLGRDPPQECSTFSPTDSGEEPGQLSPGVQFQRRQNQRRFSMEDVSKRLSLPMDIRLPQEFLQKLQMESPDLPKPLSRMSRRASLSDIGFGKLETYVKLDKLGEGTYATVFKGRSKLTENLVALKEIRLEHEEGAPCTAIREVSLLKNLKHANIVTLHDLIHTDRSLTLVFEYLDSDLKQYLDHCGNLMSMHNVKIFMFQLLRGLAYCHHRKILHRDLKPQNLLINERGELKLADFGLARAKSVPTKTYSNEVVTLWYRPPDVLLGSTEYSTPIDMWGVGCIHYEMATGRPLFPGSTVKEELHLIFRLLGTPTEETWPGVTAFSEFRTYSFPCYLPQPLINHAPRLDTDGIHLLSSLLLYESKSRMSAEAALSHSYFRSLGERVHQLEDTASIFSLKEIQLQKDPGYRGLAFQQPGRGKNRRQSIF
Chain of Diacylglycerol kinase alpha (Homo sapiens) (P23743 whole entry): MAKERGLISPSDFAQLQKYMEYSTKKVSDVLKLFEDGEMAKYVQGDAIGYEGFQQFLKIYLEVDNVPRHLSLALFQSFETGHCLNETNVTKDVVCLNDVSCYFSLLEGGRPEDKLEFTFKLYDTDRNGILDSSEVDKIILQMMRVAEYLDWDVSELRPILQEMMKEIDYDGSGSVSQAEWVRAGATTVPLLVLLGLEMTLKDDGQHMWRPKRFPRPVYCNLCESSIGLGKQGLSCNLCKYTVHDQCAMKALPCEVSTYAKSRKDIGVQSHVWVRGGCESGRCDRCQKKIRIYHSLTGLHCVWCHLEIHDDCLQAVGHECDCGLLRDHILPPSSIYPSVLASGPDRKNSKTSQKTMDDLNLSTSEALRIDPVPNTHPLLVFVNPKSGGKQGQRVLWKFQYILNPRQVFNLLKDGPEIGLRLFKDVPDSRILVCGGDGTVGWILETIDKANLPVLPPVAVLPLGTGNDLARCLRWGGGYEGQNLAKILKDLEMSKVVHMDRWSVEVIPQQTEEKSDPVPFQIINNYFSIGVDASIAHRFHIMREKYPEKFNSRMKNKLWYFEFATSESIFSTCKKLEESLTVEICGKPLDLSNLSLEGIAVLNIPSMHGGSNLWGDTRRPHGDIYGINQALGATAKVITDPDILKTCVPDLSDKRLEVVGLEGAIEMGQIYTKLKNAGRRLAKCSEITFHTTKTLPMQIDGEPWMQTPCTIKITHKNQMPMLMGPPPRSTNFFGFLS

SMILES	inhibition [1]	inhibition [2]	inhibition [3]	inhibition [4]	inhibition [5]	inhibition [6]	inhibition [7]	inhibition [8]	inhibition [9]	inhibition [10]	inhibition [11]
CCN1CCN(Cc2ccc(NC(=O)c3ccc(C)c(/C=C/c4cnc5[nH]ccc5c4OC)c3)cc2C(F)(F)F)CC1	-1.8%	16.9%	2.4%	19.8%	0.4%	14.3%	20.9%	7.1%	11.4%	-8.3%	
CNc1cc(Oc2cc(C(=O)Nc3cc(-n4cnc(C)c4)cc(C(F)(F)F)c3)ccc2C)ncn1											inactive
CCN1CCN(Cc2ccc(NC(=O)c3ccc(C)c(Oc4ccnc5[nH]ccc45)c3)cc2C(F)(F)F)CC1	0.3%	35.7%	6.9%	29.2%	-8.8%	-5.5%	15.4%	-3.5%	-4.1%	-9.4%	Active
